# Marks after values point to notes of the source that are not given here.
# Key:
# Format in all cases: in vivo, human
# [1] = Pharmacokinetics of elobixibat; settings: for AUC(0–t), back transformed LSM ratio breakfast/no breakfast / Cmax, back transformed LSM ratio breakfast/no breakfast: linear mixed effect model; for fe144h / Ae144h: urine 0-144 h; for fe144h: arithmetic mean; for Ae144h: geometric mean (CV)
# Outline: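 Single oral dose, 2.5–20 mg, with or without breakfast, in crossover. Plasma was drawn predose and at 0.5–12 h on Days –1, 1, 7 and 8, plus daily. Urine was collected daily except Day 7. Analyte was measured by LC–MS/MS (LLOQ 10.0 pg ml–1). Noncompartmental analysis with linear trapezoidal AUC. Dose proportionality (no-breakfast regimen) was assessed by power model or ANOVA on log values. Food effect: mixed model, back-transformed LSM ratios.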
# [2] = test system: plasma 7α‐hydroxy‐4‐cholesten‐3‐one (C4); experiment: Plasma C4 level, M-test; settings: Day 8 and Day 14; P < 0.001 except 2.5 mg day^–1
# [3] = test system: serum high‐density lipoprotein cholesterol (HDL‐C); experiment: Serum HDL-C level, M-test
# [4] = test system: plasma 7α‐hydroxy‐4‐cholesten‐3‐one (C4); experiment: Food effect on plasma C4, S-test; settings: up to 24 h, AUEC P < 0.001
# Outline: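 Crossover single dose taken 15 min before breakfast or fasting. Plasma was sampled predose and at 0.5–12 h on Days –1, 1, 7 and 8, plus daily. C4 was measured by LC–MS/MS (LLOQ 2 ng ml–1). […] Food effect was assessed by linear mixed model (dose, food, intervention, period fixed; patient random).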
# [5] = test system: patients with chronic constipation; experiment: Adverse events, S-test
# Outline: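 Crossover study with patients randomized 5:1 to test compound (2.5–20 mg) or placebo. Single oral dose on Day 1, taken 15 min before breakfast or without breakfast, then 6-day washout. The alternative regimen was given on Day 8, followed by 5-day observation. Inpatient Day –2 to Day 14. AE type, severity and incidence recorded with vital signs, ECG and laboratory tests. Dose trend by Cochran–Armitage test.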
# [6] = single dose 2.5 mg, before breakfast
# [7] = single dose 2.5 mg, no breakfast
# [8] = single dose 5 mg, before breakfast
# [9] = single dose 10 mg, before breakfast
# [10] = single dose 10 mg, no breakfast
# [11] = single dose 15 mg, before breakfast
# [12] = single dose 15 mg, no breakfast
# [13] = single dose 20 mg, before breakfast
# [14] = single dose 20 mg, no breakfast
# [15] = single dose 2.5 mg, before breakfast (group n=10)
# [16] = single dose 2.5 mg, no breakfast (group n=10)
# [17] = single dose 5 mg, before breakfast (group n=10)
# [18] = single dose 5 mg, no breakfast (group n=10)
# [19] = single dose 10 mg, before breakfast (group n=10)
# [20] = single dose 10 mg, no breakfast (group n=10)
# [21] = single dose 15 mg, before breakfast (group n=10)
# [22] = single dose 15 mg, no breakfast (group n=10)
# [23] = single dose 20 mg, before breakfast (group n=10)
# [24] = single dose 20 mg, no breakfast (group n=9)
smiles,measurement,setting,value
CCCCC1(CCCC)CN(c2ccccc2)c2cc(SC)c(OCC(=O)N[C@@H](C(=O)NCC(=O)O)c3ccccc3)cc2S(=O)(=O)C1 [elobixibat],"plasma elobixibat concentration, range",[1]; 2.5-20 mg,picomolar range
same,quantity of drug excreted in the urine,"[1]; all dosing levels, both regimens",less than 0.01%
same,slope of the regression line (power model) for Ae144h,"[1]; no‐breakfast regimen, 2.5-20 mg, dose proportionality",0.9321
same,fraction of dose excreted in urine (fe) up to 144 h,"[1]; no‐breakfast regimen, all dosing groups (2.5-20 mg)",< 0.01%
same,t1/2 versus dose,"[1]; no‐breakfast regimen, P < 0.001, said to be apparent (LLOQ)",prolonged dose‐dependently
same,"AUC(0–t), back transformed LSM ratio breakfast/no breakfast",[1]; single dose 2.5 mg,0.1368
same,"Cmax, back transformed LSM ratio breakfast/no breakfast",[1]; single dose 2.5 mg,0.2448
same,"AUC(0–t), back transformed LSM ratio breakfast/no breakfast",[1]; single dose 5 mg,0.2318
same,"Cmax, back transformed LSM ratio breakfast/no breakfast",[1]; single dose 5 mg,0.2922
same,"AUC(0–t), back transformed LSM ratio breakfast/no breakfast",[1]; single dose 10 mg,0.1989
same,"Cmax, back transformed LSM ratio breakfast/no breakfast",[1]; single dose 10 mg,0.2531
same,"AUC(0–t), back transformed LSM ratio breakfast/no breakfast",[1]; single dose 15 mg,0.1884
same,"Cmax, back transformed LSM ratio breakfast/no breakfast",[1]; single dose 15 mg,0.2085
same,"AUC(0–t), back transformed LSM ratio breakfast/no breakfast",[1]; single dose 20 mg,0.2275
same,"Cmax, back transformed LSM ratio breakfast/no breakfast",[1]; single dose 20 mg,0.2240
same,fe144h,[1]; [6],0.0008 ^a %
same,Ae144h,[1]; [6],24.30 (72.9) ^a ng
same,fe144h,[1]; [7],0.0098%
same,Ae144h,[1]; [7],213.28 (59.5) ng
same,fe144h,[1]; [8],0.0021%
same,Ae144h,[1]; [8],107.50 (63.4) ng
same,fe144h,"[1]; single dose 5 mg, no breakfast",0.0077%
same,Ae144h,"[1]; single dose 5 mg, no breakfast",306.59 (38.8) ng
same,fe144h,[1]; [9],0.0016%
same,Ae144h,[1]; [9],139.38 (49.9) ng
same,fe144h,[1]; [10],0.0070%
same,Ae144h,[1]; [10],598.14 (67.8) ng
same,fe144h,[1]; [11],0.0013 ^a %
same,Ae144h,[1]; [11],188.43 (37.2) ^a ng
same,fe144h,[1]; [12],0.0070 ^a %
same,Ae144h,[1]; [12],873.09 (68.4) ^a ng
same,fe144h,[1]; [13],0.0021 ^a %
same,Ae144h,[1]; [13],384.85 (55.6) ^a ng
same,fe144h,[1]; [14],0.0088%
same,Ae144h,[1]; [14],1623.23 (41.5) ng
same,C4 AUEC relative to placebo (ANCOVA),[2],significantly greater
same,"HDL‐C levels, trend",[3],no clear trend
same,"C4 Emax and AUEC, breakfast regimen compared with no‐breakfast regimen",[4],significantly greater elevations
same,"AEs associated with gastrointestinal disorders, % of patients",[5]; [15],(40.0) %
same,"AEs associated with gastrointestinal disorders, n of patients",[5]; [15],4
same,"Any AEs, % of patients",[5]; [15],(40.0) %
same,"Any AEs, n of patients",[5]; [15],4
same,"abdominal distention, % of patients",[5]; [15],(20.0) %
same,"abdominal distention, n of patients",[5]; [15],2
same,"abdominal pain lower, % of patients",[5]; [15],(20.0) %
same,"abdominal pain lower, n of patients",[5]; [15],2
same,"diarrhoea, n of patients",[5]; [15],0
same,"AEs associated with gastrointestinal disorders, % of patients",[5]; [16],(20.0) %
same,"AEs associated with gastrointestinal disorders, n of patients",[5]; [16],2
same,"Any AEs, % of patients",[5]; [16],(40.0) %
same,"Any AEs, n of patients",[5]; [16],4
same,"abdominal distention, n of patients",[5]; [16],0
same,"abdominal pain lower, % of patients",[5]; [16],(10.0) %
same,"abdominal pain lower, n of patients",[5]; [16],1
same,"diarrhoea, n of patients",[5]; [16],0
same,"AEs associated with gastrointestinal disorders, % of patients",[5]; [17],(80.0) %
same,"AEs associated with gastrointestinal disorders, n of patients",[5]; [17],8
same,"Any AEs, % of patients",[5]; [17],(80.0) %
same,"Any AEs, n of patients",[5]; [17],8
same,"abdominal distention, n of patients",[5]; [17],0
same,"abdominal pain lower, % of patients",[5]; [17],(40.0) %
same,"abdominal pain lower, n of patients",[5]; [17],4
same,"diarrhoea, % of patients",[5]; [17],(40.0) %
same,"diarrhoea, n of patients",[5]; [17],4
same,"AEs associated with gastrointestinal disorders, % of patients",[5]; [18],(50.0) %
same,"AEs associated with gastrointestinal disorders, n of patients",[5]; [18],5
same,"Any AEs, % of patients",[5]; [18],(50.0) %
same,"Any AEs, n of patients",[5]; [18],5
same,"abdominal distention, % of patients",[5]; [18],(20.0) %
same,"abdominal distention, n of patients",[5]; [18],2
same,"abdominal pain lower, % of patients",[5]; [18],(20.0) %
same,"abdominal pain lower, n of patients",[5]; [18],2
same,"diarrhoea, % of patients",[5]; [18],(30.0) %
same,"diarrhoea, n of patients",[5]; [18],3
same,"AEs associated with gastrointestinal disorders, % of patients",[5]; [19],(10.0) %
same,"AEs associated with gastrointestinal disorders, n of patients",[5]; [19],1
same,"Any AEs, % of patients",[5]; [19],(20.0) %
same,"Any AEs, n of patients",[5]; [19],2
same,"abdominal distention, n of patients",[5]; [19],0
same,"abdominal pain lower, % of patients",[5]; [19],(10.0) %
same,"abdominal pain lower, n of patients",[5]; [19],1
same,"diarrhoea, n of patients",[5]; [19],0
same,"AEs associated with gastrointestinal disorders, % of patients",[5]; [20],(10.0) %
same,"AEs associated with gastrointestinal disorders, n of patients",[5]; [20],1
same,"Any AEs, % of patients",[5]; [20],(30.0) %
same,"Any AEs, n of patients",[5]; [20],3
same,"abdominal distention, n of patients",[5]; [20],0
same,"abdominal pain lower, % of patients",[5]; [20],(10.0) %
same,"abdominal pain lower, n of patients",[5]; [20],1
same,"diarrhoea, n of patients",[5]; [20],0
same,"AEs associated with gastrointestinal disorders, % of patients",[5]; [21],(60.0) %
same,"AEs associated with gastrointestinal disorders, n of patients",[5]; [21],6
same,"Any AEs, % of patients",[5]; [21],(60.0) %
same,"Any AEs, n of patients",[5]; [21],6
same,"abdominal distention, % of patients",[5]; [21],(10.0) %
same,"abdominal distention, n of patients",[5]; [21],1
same,"abdominal pain lower, % of patients",[5]; [21],(10.0) %
same,"abdominal pain lower, n of patients",[5]; [21],1
same,"diarrhoea, % of patients",[5]; [21],(50.0) %
same,"diarrhoea, n of patients",[5]; [21],5
same,"AEs associated with gastrointestinal disorders, % of patients",[5]; [22],(100.0) %
same,"AEs associated with gastrointestinal disorders, n of patients",[5]; [22],10
same,"Any AEs, % of patients",[5]; [22],(100.0) %
same,"Any AEs, n of patients",[5]; [22],10
same,"abdominal distention, % of patients",[5]; [22],(20.0) %
same,"abdominal distention, n of patients",[5]; [22],2
same,"abdominal pain lower, % of patients",[5]; [22],(30.0) %
same,"abdominal pain lower, n of patients",[5]; [22],3
same,"diarrhoea, % of patients",[5]; [22],(70.0) %
same,"diarrhoea, n of patients",[5]; [22],7
same,"AEs associated with gastrointestinal disorders, % of patients",[5]; [23],(30.0) %
same,"AEs associated with gastrointestinal disorders, n of patients",[5]; [23],3
same,"Any AEs, % of patients",[5]; [23],(40.0) %
same,"Any AEs, n of patients",[5]; [23],4
same,"abdominal distention, % of patients",[5]; [23],(20.0) %
same,"abdominal distention, n of patients",[5]; [23],2
same,"abdominal pain lower, % of patients",[5]; [23],(10.0) %
same,"abdominal pain lower, n of patients",[5]; [23],1
same,"diarrhoea, n of patients",[5]; [23],0
same,"AEs associated with gastrointestinal disorders, % of patients",[5]; [24],(11.1) %
same,"AEs associated with gastrointestinal disorders, n of patients",[5]; [24],1
same,"Any AEs, % of patients",[5]; [24],(44.4) %
same,"Any AEs, n of patients",[5]; [24],4
same,"abdominal distention, % of patients",[5]; [24],(11.1) %
same,"abdominal distention, n of patients",[5]; [24],1
same,"abdominal pain lower, n of patients",[5]; [24],0
same,"diarrhoea, n of patients",[5]; [24],0
